According to ChEMBL document CHEMBL1128359, “Dicarboxylic acid dipeptide neutral endopeptidase inhibitors” (J Med Chem, 1995):

Legend:
Neprilysin [1] = target: T1, Neprilysin (Rattus norvegicus, UniProt P07861); test: In vitro inhibition of rat neutral endopeptidase by using GAAP as substrate
T1 sequence (P07861 whole entry): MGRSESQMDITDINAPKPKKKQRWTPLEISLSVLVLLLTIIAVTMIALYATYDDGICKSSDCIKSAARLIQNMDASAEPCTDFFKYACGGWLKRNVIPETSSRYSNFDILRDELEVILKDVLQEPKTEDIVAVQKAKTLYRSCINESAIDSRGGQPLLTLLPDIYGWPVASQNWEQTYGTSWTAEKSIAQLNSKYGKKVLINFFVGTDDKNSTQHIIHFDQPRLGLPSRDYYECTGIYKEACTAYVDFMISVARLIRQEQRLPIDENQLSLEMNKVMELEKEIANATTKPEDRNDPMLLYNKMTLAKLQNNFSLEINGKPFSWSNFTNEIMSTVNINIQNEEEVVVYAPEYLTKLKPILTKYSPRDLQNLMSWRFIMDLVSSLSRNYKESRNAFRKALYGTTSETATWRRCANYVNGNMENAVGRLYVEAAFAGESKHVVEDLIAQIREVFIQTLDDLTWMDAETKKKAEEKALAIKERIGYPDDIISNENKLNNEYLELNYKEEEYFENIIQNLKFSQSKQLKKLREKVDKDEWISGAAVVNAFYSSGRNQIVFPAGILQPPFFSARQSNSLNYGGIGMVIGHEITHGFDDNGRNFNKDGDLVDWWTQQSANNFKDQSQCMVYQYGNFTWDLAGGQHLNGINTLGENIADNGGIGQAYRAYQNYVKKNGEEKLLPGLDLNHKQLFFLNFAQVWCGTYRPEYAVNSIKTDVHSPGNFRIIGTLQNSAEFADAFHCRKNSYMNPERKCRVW
Summary of the method: (§1)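 Enzyme source was rat kidney cortex membranes (male Sprague-Dawley), 4.0 μg protein, plus 2.5 μg aminopeptidase M, in 50 mM Tris-HCl pH 7.4. Preincubated with inhibitor 10 min at 25 °C, then GAAP added (final 500 μM) for 25 min at 25 °C. Stopped with fast garnet, colour developed 30 min, OD read at 540 nm. Run in duplicate.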

[2] = target: T2, Neprilysin (Rattus norvegicus) (UniProt P07861); test: The compound was tested in vitro for inhibition of Neutral endopeptidase by using GAAP as substrate; settings: concentration not given here; summary of the method: as §1
T2 sequence (whole entry): T1 sequence (P07861 whole entry)

Neprilysin [3] = target: T1, Neprilysin; test: The compound was tested in vitro for inhibition of Neutral endopeptidase by using Leu enkephalin as substrate
Summary of the method: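 NEP (30 ng) preincubated 10 min with inhibitor in 50 mM Tris-HCl pH 7.4. Substrate disappearance followed by 6 min isocratic RP-HPLC on a C4 column. Duplicates.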

Neprilysin [4] = target: T1, Neprilysin; test: The compound was tested for inhibition of Neutral endopeptidase by using GAAP as substrate; summary of the method: as §1
Neprilysin [5] = target: T1, Neprilysin; test: The compound was tested in vitro for inhibition of Neutral endopeptidase by using ANF(atrial natriuretic factor) as substrate
Summary of the method: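 NEP (5.0 μg) preincubated 10 min with inhibitor in 50 mM Tris-HCl pH 7.4. Reaction started with r-ANF (final 20 μM) and run 10 min at 37 °C, then stopped with 0.6% TFA. Substrate loss measured by 3 min isocratic RP-HPLC on a C4 cartridge. Run in duplicate.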

## C[C@H](C[C@@H](Cc1ccc(-c2ccccc2)cc1)NC(=O)CC(=O)O)C(=O)O
Neprilysin [1]
  IC50: 92 nM

## CC(C)c1ccc(CC(CC(Cc2ccc(C(C)C)cc2)C(=O)NCCC(=O)O)C(=O)O)cc1 (stereo not drawn)
Neprilysin [1]
  IC50: 489 nM

## O=C(O)CCNC(=O)[C@H](Cc1ccc(-c2ccccc2)cc1)C[C@@H](Oc1ccccc1)C(=O)O (stereo in doubt; 8f)
Neprilysin [1]
  IC50: > 1000 nM

## Cc1ccc([C@H](C[C@@H](Cc2ccc(-c3ccccc3)cc2)C(=O)NCCC(=O)O)C(=O)O)cc1
Neprilysin [1]
  IC50: 54 nM

## COCC[C@H](C[C@@H](Cc1ccc(-c2ccccc2)cc1)C(=O)NCCC(=O)O)C(=O)O
Neprilysin [1]
  IC50: 46 nM

## CO[C@H](C[C@@H](Cc1ccc(-c2ccccc2)cc1)C(=O)NCCC(=O)O)C(=O)O (stereo in doubt; 8h)
Neprilysin [1]
  IC50: > 1000 nM

## CO[C@H](C[C@@H](Cc1ccc(-c2ccccc2)cc1)C(=O)NCCC(=O)O)C(=O)O (stereo in doubt; 8g)
Neprilysin [1]
  IC50: 42 nM

## O=C(O)CCNC(=O)C(Cc1ccc(-c2nccs2)cc1)CC(Cc1ccc(-c2nccs2)cc1)C(=O)O (stereo not drawn)
[2]
  inhibition: 43%
Neprilysin [1]
  IC50: > 1000 nM

## O=C(O)CCNC(=O)[C@H](Cc1ccc(-c2ccccc2)cc1)C[C@@H](Cc1ccc(-c2nccs2)cc1)C(=O)O
Neprilysin [1]
  IC50: 19 nM

## O=C(O)C1CCC(NC(=O)C(Cc2ccc(-n3cccc3)cc2)CC(Cc2ccc(-n3cccc3)cc2)C(=O)O)CC1 (stereo not drawn)
Neprilysin [1]
  IC50: 515 nM

## O=C(O)CCNC(=O)[C@@H](CCC(=O)O)Cc1ccc(-c2ccccc2)cc1
Neprilysin [3]
  IC50: 0.7 nM
Neprilysin [1]
  IC50: 155 nM
Neprilysin [4]
  IC50: 155 nM

## CCCC[C@H](C[C@@H](Cc1ccc(-c2ccccc2)cc1)C(=O)NCC(O)C(=O)O)C(=O)O (stereo partly drawn)
Neprilysin [1]
  IC50: 21 nM

## O=C(O)CCC(=O)N[C@H](Cc1ccccc1)C[C@@H](Cc1ccccc1)C(=O)O
Neprilysin [1]
  IC50: 4000 nM

## CO[C@H](C[C@@H](Cc1ccc(-c2ccccc2)cc1)NC(=O)CCCC(=O)O)C(=O)O
Neprilysin [1]
  IC50: 49 nM

## O=C(O)C1CCC(NC(=O)C(Cc2ccccc2)CC(Cc2ccccc2)C(=O)O)CC1 (stereo not drawn)
[2]
  inhibition: 52%

## O=C(O)CCNC(=O)C(Cc1ccc(-n2cccc2)cc1)CC(Cc1ccc(-n2cccc2)cc1)C(=O)O (stereo not drawn)
Neprilysin [1]
  IC50: 36 nM

## CCCC[C@H](C[C@@H](Cc1ccc(-c2ccccc2)cc1)C(=O)NCCC(=O)O)C(=O)O
Neprilysin [1]
  IC50: 66 nM

## O=C(O)CCNC(=O)[C@H](Cc1ccc(-c2ccccc2)cc1)C[C@@H](Oc1ccccc1)C(=O)O (stereo in doubt; 8e)
Neprilysin [1]
  IC50: 44 nM

## COc1ccc(C[C@H](C[C@@H](Cc2ccc(-c3ccccc3)cc2)C(=O)NCC(O)C(=O)O)C(=O)O)cc1OC (stereo partly drawn)
Neprilysin [1]
  IC50: 11 nM

## O=C(O)CCNC(=O)C(Cc1ccccc1)CC(Cc1ccccc1)C(=O)O (stereo not drawn)
Neprilysin [1]
  IC50: 1200 nM

## C[C@H](C[C@@H](Cc1ccc(-c2ccccc2)cc1)NC(=O)CCCC(=O)O)C(=O)O
Neprilysin [1]
  IC50: 90 nM

## COc1ccc(C[C@H](C[C@@H](Cc2ccc(-c3ccccc3)cc2)C(=O)NCCC(=O)O)C(=O)O)cc1OC
Neprilysin [1]
  IC50: 54 nM

## O=C(O)CCNC(=O)[C@H](Cc1ccc(-c2ccccc2)cc1)NCP(=O)(O)O
Neprilysin [3]
  IC50: 0.81 nM
Neprilysin [5]
  IC50: 2 nM

## O=C(O)CCNC(=O)C(Cc1ccc(-c2ccccc2)cc1)CC(Cc1ccc(-c2ccccc2)cc1)C(=O)O (stereo not drawn)
Neprilysin [1]
  IC50: 49 nM

## C[C@H](C[C@@H](Cc1ccc(-c2ccccc2)cc1)C(=O)NCCC(=O)O)C(=O)O
Neprilysin [1]
  IC50: 41 nM

## O=C(O)CCNC(=O)C(Cc1ccc(Oc2ccccc2)cc1)CC(Cc1ccc(Oc2ccccc2)cc1)C(=O)O (stereo not drawn)
Neprilysin [1]
  IC50: 203 nM

## O=C(O)CCNC(=O)[C@H](Cc1ccccc1)C[C@@H](Cc1ccccc1)C(=O)O
Neprilysin [3]
  IC50: 9 nM
Neprilysin [4]
  IC50: 1200 nM

## C[C@H](C[C@@H](Cc1ccc(-c2ccccc2)cc1)NC(=O)CCCCC(=O)O)C(=O)O
Neprilysin [1]
  IC50: 324 nM
